Laboratory results: ChEMBL document CHEMBL3108700, “Designing anti-inflammatory drugs from parasitic worms: a synthetic small molecule analogue of the Acanthocheilonema viteae product ES-62 prevents development of collagen-induced arthritis” (J Med Chem, 2013)
Active and inactive are the calls of the source.

Tests used:
[1] = Cytotoxicity against BLP-stimulated BALB/c mouse BMDM assessed as loss of cell viability at 5 ug/mL preincubated for 18 hrs followed by BLP challenge measured after 24 hrs by 7-AAD staining-based flow cytometric analysis
In short: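 BALB/c bone marrow macrophages (2 × 10^5/well) were rested 24 h in complete RPMI, then given 5 μg/mL compound for 18 h. Cells were stained with 7-AAD for 10 min on ice and the dead fraction read by flow cytometry. One experiment is representative of two.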

[2] = biological target: T1, Toll-like receptor 4 (Mus musculus) (UniProt Q9QUK6); experiment: Inhibition of TLR4 in BALB/c mouse BMDM assessed as reduction of LPS-stimulated IL-6 production at 0.2 ug/ml preincubated for 18 hrs followed by LPS challenge measured after 24 hrs by ELISA
T1 sequence (whole entry): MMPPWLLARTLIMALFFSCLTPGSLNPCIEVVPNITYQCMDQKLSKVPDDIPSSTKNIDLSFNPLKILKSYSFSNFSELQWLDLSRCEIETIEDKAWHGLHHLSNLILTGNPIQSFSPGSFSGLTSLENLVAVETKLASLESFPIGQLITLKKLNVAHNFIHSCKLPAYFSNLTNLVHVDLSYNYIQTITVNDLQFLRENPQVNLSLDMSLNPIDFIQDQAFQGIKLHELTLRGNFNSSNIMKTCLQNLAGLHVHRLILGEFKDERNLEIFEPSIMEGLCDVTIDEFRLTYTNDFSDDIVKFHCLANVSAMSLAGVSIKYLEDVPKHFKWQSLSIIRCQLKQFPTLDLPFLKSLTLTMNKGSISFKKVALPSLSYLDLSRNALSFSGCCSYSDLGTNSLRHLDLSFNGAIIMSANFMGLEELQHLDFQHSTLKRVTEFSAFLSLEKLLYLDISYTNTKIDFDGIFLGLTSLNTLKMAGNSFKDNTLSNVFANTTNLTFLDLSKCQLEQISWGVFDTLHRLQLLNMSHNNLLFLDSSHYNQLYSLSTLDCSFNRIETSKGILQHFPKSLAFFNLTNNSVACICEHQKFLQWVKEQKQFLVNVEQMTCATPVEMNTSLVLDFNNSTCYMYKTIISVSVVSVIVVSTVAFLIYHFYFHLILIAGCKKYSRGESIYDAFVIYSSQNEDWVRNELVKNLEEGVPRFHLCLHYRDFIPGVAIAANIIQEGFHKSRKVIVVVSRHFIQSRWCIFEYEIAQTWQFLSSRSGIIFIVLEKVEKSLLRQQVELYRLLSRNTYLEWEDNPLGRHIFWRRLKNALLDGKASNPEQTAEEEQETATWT

Mus musculus [3] = experiment: Antiinflammatory activity in DBA/1 mouse collagen-induced arthritis model assessed as reduction of disease incidence at 50 ug/kg, sc administered 2 days prior to collagen challenge continued till day 21 post collagen challenge; type: functional, organism-based
In short: (§1)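 Collagen-induced arthritis mice were dosed subcutaneously (1 μg/dose) or given PBS on days −2, 0 and 21. Arthritis was scored clinically and hind paw width measured. Incidence was the % of mice with severity score ≥2 (cumulative) or ≥4 (high score). Results are mean ± SEM. Scores n = 13 per group, pooled from two experiments; paw width n = 7, from a single experiment.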

Mus musculus [4] = experiment: Antiinflammatory activity in DBA/1 mouse collagen-induced arthritis model assessed as reduction of disease scores at 50 ug/kg, sc administered 2 days prior to collagen challenge continued till day 21 post collagen challenge; type: functional, organism-based; in short: as §1
Mus musculus [5] = experiment: Antiinflammatory activity in DBA/1 mouse assessed as reduction in number of PMA/ionomycin-stimulated gammadelta+ T cells expressing IL-17 at 50 ug/kg, sc administered 2 days prior to collagen challenge continued till day 21 post collagen challenge by flow cytometric analysis relative to control; type: functional, organism-based; conditions: T-cell
In short: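 CIA mice given test agent (1 μg/dose) or PBS subcutaneously on days −2, 0 and 21. Draining lymph node cells (10^6/mL) in complete RPMI were stimulated ± 50 ng/mL PMA plus 500 ng/mL ionomycin, with 10 μg/mL brefeldin A for 5 h at 37 °C. Cells were surface-stained for CD4, CD8 and γδ, fixed and permeabilized, then stained for intracellular IFNγ and IL-17A. Gating used isotype controls. Cell numbers per individual mouse; naive n = 7, treated groups n = 13.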

[6] = biological target: T1, Toll-like receptor 4 (Mus musculus); experiment: Inhibition of TLR4-mediated NFkappaB p65 activation in LPS-stimulated BALB/c mouse BMDM at 5 ug/ml preincubated for 18 hrs followed by LPS challenge measured after 1 hr by TransAM ELISA
In short: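 Bone marrow macrophages (4 × 10^6/well) had their medium changed after 24 h, were pretreated with compounds at 5 μg/mL for 18 h, then stimulated for 1 h with 100 ng/mL LPS, 10 ng/mL BLP or 1 μM CpG. Activated NFκB p65 in nuclear extracts was measured by TransAM ELISA in duplicate.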

[7] = biological target: T1, Toll-like receptor 4 (Mus musculus); experiment: Inhibition of TLR4 in C57BL/6 mouse BMDC assessed as reduction of LPS-induced IL-23 production at 5 ug/mL preincubated for 2 hrs prior to LPS challenge measured after 24 hrs by ELISA
In short: (§2)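 C57BL/6 bone marrow DCs were generated in complete RPMI with 10 ng/mL GM-CSF. They were preincubated ± compound at 5 μg/mL for 2 h, then stimulated with LPS for 24 h. TNF-α, IL-6 and IL-23 in conditioned medium were measured by ELISA. Values are means of triplicates ± SEM pooled from 4 experiments.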

Mus musculus [8] = experiment: Antiinflammatory activity in DBA/1 mouse collagen-induced arthritis model assessed as reduction in number of CD8+ T cells at 50 ug/kg, sc administered 2 days prior to collagen challenge continued till day 21 post collagen challenge; type: functional, organism-based; conditions: T-cell
In short: (§3)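 Dosing was 1 μg/dose or PBS given subcutaneously on days −2, 0 and 21 of CIA. Total, CD4+, CD8+ and γδ T cell numbers in draining lymph nodes were counted by flow cytometry for each mouse. Naive mice not exposed to collagen served as a further control (naive n = 7; PBS and treated n = 13).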

Mus musculus [9] = experiment: Antiinflammatory activity in DBA/1 mouse collagen-induced arthritis model assessed as reduction of high disease scores at 50 ug/kg, sc administered 2 days prior to collagen challenge continued till day 21 post collagen challenge; type: functional, organism-based; in short: as §1
Mus musculus [10] = experiment: Antiinflammatory activity in DBA/1 mouse collagen-induced arthritis model assessed as reduction in number of CD4+ T cells at 50 ug/kg, sc administered 2 days prior to collagen challenge continued till day 21 post collagen challenge; type: functional, organism-based; conditions: T-cell; in short: as §3
[11] = biological target: T1, Toll-like receptor 4 (Mus musculus); experiment: Inhibition of TLR4 in C57BL/6 mouse BMDC assessed as reduction of LPS-induced IL-6 production at 5 ug/mL preincubated for 2 hrs prior to LPS challenge measured after 24 hrs by ELISA; in short: as §2
Mus musculus [12] = species on record: Mus musculus; experiment: Inhibition of TLR4/IL-1R in BALB/c mouse BMDM assessed as downregulation of LPS-stimulated MyD88 protein expression at 5 ug/mL after 20 hrs by Western blotting analysis relative to control
In short: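 Bone marrow macrophages were treated 20 h with medium, compound (1 or 5 μg/mL) or LPS (100 ng/mL) and lysed in modified RIPA buffer. Protein (30 μg) was separated on Bis-Tris gels, and MyD88 and GAPDH were detected by Western blot with ECL. Densitometric MyD88:GAPDH ratio was normalized to the RPMI value, from six analyses.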

CN(C)CCS(=O)(=O)Cc1ccc(Br)cc1
Non-toxic: Activity [1]
inactive: inhibition [2]
0.736: fold change (FC) (Mus musculus [12])
active: Activity (Mus musculus [3]) | Activity (Mus musculus [4]) | Activity (Mus musculus [5]) | inhibition [6] | inhibition [7] | Activity (Mus musculus [8]) | Activity (Mus musculus [9]) | Activity (Mus musculus [10]) | inhibition [11]
